In the RNAGym collection of RNA variant scans (doi:10.1126/science.aae0568):
Fewer inactive variants are shown than the library holds.

B1: tRNA (parent)
chain: GUUCCGUUGGCGUAAUGGUAACGCGUCUCCCUCCUAAGGAGAAGACUGCGGGUUCGAGUCCCGUACGGAACG

Variants of: B1
Test: yeast fitness relative to wild type (ratio to wild type); higher = fitter; tRNA-Arg(CCU), competitive growth, 37 C, YPD
Outline: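 A pool of Saccharomyces cerevisiae strains, each with a tRNA-Arg(CCU) gene variant at the native genomic locus, was competed in YPD at 37°C for 24 hours across six parallel replicates. The variants had been chemically synthesised at a 3% per-site mutation rate over 69 sites, and gene amplicons before and after competition were read by 100-nucleotide paired-end sequencing. Darwinian fitness relative to wild type rested on changes in genotype frequencies. Genotypes required ≥ 100 starting reads, and estimates < 0.5 were set to 0.5.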

Row | Variant | yeast fitness
1 | A21C U28A G38A U59C G67A | ≤ 0.5
2 | A21G G56A A65G C66U | 0.638
3 | A21G C31U U35C A40G A65U | ≤ 0.5
4 | A21G C22U C24G G25C U32A C34U G39C A45G | ≤ 0.5
5 | A21G C22G U35G A36C | 0.746
6 | A21G C29U G38A C62U G67C | 0.629
7 | A21G | 1
8 | A21G G23A A57U C61G | 0.623
9 | A21G C29G C55U A69C | ≤ 0.5
10 | A21G C27A A37U G50A | 0.531
11 | A21G A42G C66G | ≤ 0.5
12 | A21G C46A A70C | 1.07
13 | A21C G67U | 0.656
14 | A21G A42C | 0.96
15 | A21G A42U | 0.839
16 | A21G U28A C30U | ≤ 0.5
17 | A21G C29U G41C A69U | 0.63
18 | A21C C60A A69G | ≤ 0.5
19 | A21G A45U A69U | 1.07
20 | A21G A43G | 1.04
21 | A21G A43C | 0.966

Row | Variant | yeast fitness
22 | A21C G23C G52C A65C | ≤ 0.5
23 | A21G C33G G38A G63A | ≤ 0.5
24 | A21G C30U | 0.97
25 | A21G C30G | 0.784
26 | A21G G25C | 1.04
27 | A21C C55G A57U G67A | ≤ 0.5
28 | A21G C24G G48C | ≤ 0.5
29 | A21G C24U C33U | ≤ 0.5
30 | A21G C30G G51C | ≤ 0.5
31 | A21C G58C C60U C66G | ≤ 0.5
32 | A21G U26C C27G G48C | ≤ 0.5
33 | A21C G52C | 0.511
34 | A21C G52A | 0.636
35 | A21G C22U G41C | 0.66
36 | A21C U64C | 0.835
37 | A21G C29G | 0.625
38 | A21G C29A | 0.693
39 | A21G A36G G38C C62G | ≤ 0.5
40 | A21C G25C U26G U59A | ≤ 0.5
41 | A21G A69C | 0.932
42 | A21G G25C C29A G58A | 0.54

Row | Variant | yeast fitness
43 | A21G C22U U32C C33A A37G A57C | ≤ 0.5
44 | A21C G38C G63C A70U | ≤ 0.5
45 | A21C U32C C46G C49G | 0.529
46 | A21G A36U C49A | ≤ 0.5
47 | A21G A36G | 0.954
48 | A21G C24U A36U C66U A69U | ≤ 0.5
49 | A21G C46U C62U | 1.1
50 | A21C G41C | 0.695
51 | A21G C46U C55G | 0.603
52 | A21G G38C G68C | ≤ 0.5
53 | A21G C66A | 0.701
54 | A21C G51A | 0.658
55 | A21C G51C | 0.528
56 | A21C U28A C31G | ≤ 0.5
57 | A21G A45U A65U | 0.674
58 | A21G A36U A45U C49U U64A A70U | ≤ 0.5
59 | A21G U26C C29U G56C A69U | ≤ 0.5
60 | A21G G23A G52C | ≤ 0.5
61 | A21G G23A C27G G39C A45G | ≤ 0.5
62 | A21G G39C C62U | ≤ 0.5
63 | A21G C33U | 0.73

Row | Variant | yeast fitness
64 | A21G C31G A69C | 0.755
65 | A21C G39C A42U G48C | ≤ 0.5
66 | A21G C34U G48A G67A | ≤ 0.5
67 | A21G C22U A36G U53C A57C A69U | ≤ 0.5
68 | A21C G56A A57G C66U | ≤ 0.5
69 | A21G C31G | 1.05
70 | A21C U26C | 0.785
71 | A21G G48C A57G G63A | ≤ 0.5
72 | A21G A43C C60G A69U | ≤ 0.5
73 | A21G C27A G67C | ≤ 0.5
74 | A21G G56U G58C A69U | ≤ 0.5
75 | A21G C29A G48C | 0.57
76 | A21C U32C C46U | 0.849
77 | A21C U26A C46U C55U | 0.608
78 | A21C U26C C34G G44A C46A C55G G58A U59C A69U | 0.625
79 | A21G C33U G44C A70C | ≤ 0.5
80 | A21C G50C | 0.584
81 | A21C G50A | 0.672
82 | A21G A37C G38A A65U G68C | ≤ 0.5
83 | A21C G63A | 0.88
84 | A21G A45G G67A | 1
